Experimental data reported in article PMC4234452 (Journal of Medicinal Chemistry, 2014).

Experiments:
[1] = biological target: T1, Human Transglutaminase 3 (TG3) (Homo sapiens, UniProt Q08188); assay: GDH-coupled transglutaminase assay, TG3; format: biochemical; settings: irreversible inhibition model, substrate ZQS
T1 sequence (Q08188 2-467 limits assumed): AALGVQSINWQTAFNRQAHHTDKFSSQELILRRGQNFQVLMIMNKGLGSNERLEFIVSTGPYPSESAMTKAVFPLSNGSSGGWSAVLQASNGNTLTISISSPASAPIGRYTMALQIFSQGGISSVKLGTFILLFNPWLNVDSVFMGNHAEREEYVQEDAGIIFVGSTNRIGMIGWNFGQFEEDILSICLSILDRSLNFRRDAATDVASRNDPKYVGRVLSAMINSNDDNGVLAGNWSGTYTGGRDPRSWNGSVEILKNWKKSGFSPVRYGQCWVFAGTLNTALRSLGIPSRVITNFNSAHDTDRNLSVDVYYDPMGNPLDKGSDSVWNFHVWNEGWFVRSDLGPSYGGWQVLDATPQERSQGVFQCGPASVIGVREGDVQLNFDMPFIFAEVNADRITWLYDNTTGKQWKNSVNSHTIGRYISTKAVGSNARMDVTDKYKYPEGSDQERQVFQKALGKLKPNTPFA
T1 sequence (Q08188 468-693 partner limits assumed): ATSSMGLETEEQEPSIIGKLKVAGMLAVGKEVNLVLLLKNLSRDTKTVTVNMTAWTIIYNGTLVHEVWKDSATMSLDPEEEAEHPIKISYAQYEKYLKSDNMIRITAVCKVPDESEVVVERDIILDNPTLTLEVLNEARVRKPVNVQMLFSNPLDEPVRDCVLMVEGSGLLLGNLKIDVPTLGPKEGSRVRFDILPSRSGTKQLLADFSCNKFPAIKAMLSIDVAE

murine TG2 (mTG2) = biological target: T2, murine TG2 (mTG2) (Mus musculus, UniProt P21981); assay: GDH-coupled transglutaminase assay, murine TG2; format: biochemical; settings: irreversible inhibition model, substrate ZQG
T2 sequence (P21981 1-686): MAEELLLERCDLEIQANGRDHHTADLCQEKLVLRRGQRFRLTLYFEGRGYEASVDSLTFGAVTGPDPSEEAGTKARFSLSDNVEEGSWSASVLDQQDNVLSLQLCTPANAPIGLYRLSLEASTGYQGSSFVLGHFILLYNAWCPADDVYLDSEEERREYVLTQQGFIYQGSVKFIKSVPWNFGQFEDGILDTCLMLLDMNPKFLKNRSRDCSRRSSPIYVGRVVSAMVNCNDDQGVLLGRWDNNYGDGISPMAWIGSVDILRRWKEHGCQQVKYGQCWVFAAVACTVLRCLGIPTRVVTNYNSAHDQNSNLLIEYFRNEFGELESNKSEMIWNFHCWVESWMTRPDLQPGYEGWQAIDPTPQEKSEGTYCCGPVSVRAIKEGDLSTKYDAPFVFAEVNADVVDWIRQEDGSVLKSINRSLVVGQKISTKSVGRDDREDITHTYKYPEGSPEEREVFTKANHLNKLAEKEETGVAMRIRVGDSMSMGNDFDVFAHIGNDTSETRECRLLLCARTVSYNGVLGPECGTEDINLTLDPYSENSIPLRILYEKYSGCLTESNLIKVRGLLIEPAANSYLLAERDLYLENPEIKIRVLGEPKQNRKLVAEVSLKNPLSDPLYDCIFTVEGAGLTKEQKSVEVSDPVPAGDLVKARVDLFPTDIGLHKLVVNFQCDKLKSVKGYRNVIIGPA

human TG2 = biological target: T3, human TG2 (Homo sapiens, UniProt P21980, V224G); assay: GDH-coupled transglutaminase assay, TG2; format: biochemical
T3 sequence (P21980 1-687 V224G): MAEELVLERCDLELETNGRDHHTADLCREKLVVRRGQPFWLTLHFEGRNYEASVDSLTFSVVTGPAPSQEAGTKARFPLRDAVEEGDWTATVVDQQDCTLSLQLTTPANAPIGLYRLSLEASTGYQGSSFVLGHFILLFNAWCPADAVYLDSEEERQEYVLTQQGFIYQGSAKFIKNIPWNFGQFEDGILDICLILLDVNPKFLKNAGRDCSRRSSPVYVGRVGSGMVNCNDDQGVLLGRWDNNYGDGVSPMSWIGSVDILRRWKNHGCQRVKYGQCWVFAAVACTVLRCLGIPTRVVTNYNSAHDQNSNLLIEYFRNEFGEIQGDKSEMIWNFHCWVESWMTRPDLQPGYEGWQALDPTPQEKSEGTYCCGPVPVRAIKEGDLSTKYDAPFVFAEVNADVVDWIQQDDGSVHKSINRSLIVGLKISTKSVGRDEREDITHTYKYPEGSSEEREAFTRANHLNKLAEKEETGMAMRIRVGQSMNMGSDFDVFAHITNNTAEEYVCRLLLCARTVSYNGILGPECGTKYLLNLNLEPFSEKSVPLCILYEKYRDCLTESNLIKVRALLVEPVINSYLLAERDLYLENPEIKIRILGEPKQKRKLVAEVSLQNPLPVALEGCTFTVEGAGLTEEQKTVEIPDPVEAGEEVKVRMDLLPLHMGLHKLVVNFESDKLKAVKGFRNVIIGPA

[2] = Plasma concentrations after pooled oral dosing to mice; format: in vivo; settings: 50 mg/kg
In short: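 Test compounds given as mixtures by oral gavage (10 μL/g) at 50 mg/kg of each constituent to cohorts of five male CD-1 mice, 6−8 weeks old, fasted about 6 h. Blood was drawn into lithium-heparin tubes from the saphenous vein at 5 and 20 min, and by cardiac puncture at 60 min after CO2 euthanasia. Each compound's plasma concentration was quantified and plotted against time.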

human TG1 = biological target: T4, human TG1 (Homo sapiens, UniProt P22735); assay: GDH-coupled transglutaminase assay, TG1; format: biochemical
T4 sequence (P22735 63-817): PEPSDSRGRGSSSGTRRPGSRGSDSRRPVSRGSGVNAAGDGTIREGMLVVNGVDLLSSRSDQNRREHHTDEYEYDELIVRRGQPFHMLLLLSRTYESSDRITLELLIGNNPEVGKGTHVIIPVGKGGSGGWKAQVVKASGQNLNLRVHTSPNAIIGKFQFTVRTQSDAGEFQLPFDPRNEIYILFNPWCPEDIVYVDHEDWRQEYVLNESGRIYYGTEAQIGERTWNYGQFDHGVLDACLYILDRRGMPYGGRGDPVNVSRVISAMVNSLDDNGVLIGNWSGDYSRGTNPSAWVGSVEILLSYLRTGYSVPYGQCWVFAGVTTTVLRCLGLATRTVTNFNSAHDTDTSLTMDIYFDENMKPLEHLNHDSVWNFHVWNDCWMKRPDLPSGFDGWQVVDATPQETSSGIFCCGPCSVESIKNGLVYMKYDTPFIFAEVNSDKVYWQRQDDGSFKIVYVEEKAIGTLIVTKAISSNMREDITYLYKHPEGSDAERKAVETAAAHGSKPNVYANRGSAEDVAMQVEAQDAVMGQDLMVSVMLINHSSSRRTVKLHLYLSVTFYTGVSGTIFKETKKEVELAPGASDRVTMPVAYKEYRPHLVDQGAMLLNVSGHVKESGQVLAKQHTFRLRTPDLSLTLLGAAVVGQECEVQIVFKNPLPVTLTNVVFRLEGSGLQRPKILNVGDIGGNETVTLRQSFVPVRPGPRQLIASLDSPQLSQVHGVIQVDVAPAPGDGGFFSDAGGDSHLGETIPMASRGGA

TG2 = settings: murine model of hypoxia-induced pulmonary hypertension ref 22; cited from earlier work
[3] = twice-daily, intraperitoneal, 50 mg/kg, several weeks ref 22; cited from earlier work

| Molecule | kinh/Ki TG3 [1] [M⁻¹ s⁻¹] | kinh/Ki mTG2 (murine TG2 (mTG2)) [M⁻¹ s⁻¹] | also measured |
| --- | --- | --- | --- |
| (2S,4R)-Quinolin-3-ylmethyl 4-(Benzyloxy)-2-((((S)-3-bromo-4,5-dihydroisoxazol-5-yl)methyl)carbamoyl)pyrrolidine-1-carboxylate [Compound 5c] | < 16.7 | 258 |  |
| O=C(NC[C@@H]1CC(Br)=NO1)[C@@H]1C[C@H](F)CN1C(=O)OCc1cnc2ccccc2c1 [Compound 4b, (2S,4S)-Quinolin-3-ylmethyl 2-((((S)-3-Bromo-4,5-dihydroisoxazol-5-yl)methyl)carbamoyl)-4-fluoropyrrolidine-1-carboxylate] | < 16.7 | 117 |  |
| C#CCOC(=O)N1CCC[C@H]1C(=O)NC[C@@H]1CC(Br)=NO1 [Compound 10b, (S)-Prop-2-yn-1-yl 2-((((S)-3-Bromo-4,5-dihydroisoxazol-5-yl)methyl)carbamoyl)pyrrolidine-1-carboxylate] |  |  | selectivity for TG2 over TG1 (human TG2; from kinh/Ki): 3 fold |
| O=C(N[C@@H]1C[C@@H](C(=O)NC[C@@H]2CC(Br)=NO2)N(C(=O)OCc2cnc3ccccc3c2)C1)c1cccnc1 [Compound 9e, (2S,4R)-Quinolin-3-ylmethyl 2-((((S)-3-Bromo-4,5-dihydroisoxazol-5-yl)methyl)carbamoyl)-4-(nicotinamido)pyrrolidine-1-carboxylate] | < 16.7 | 177 | oral bioavailability / systemic availability (in words) [2]: much less bioavailable |
| O=C(NC[C@@H]1CC(Br)=NO1)[C@@H]1CCCN1C(=O)OCc1cnc2ccccc2n1 [Compound 10l, (S)-Quinoxalin-2-ylmethyl 2-((((S)-3-Bromo-4,5-dihydroisoxazol-5-yl)methyl)carbamoyl)pyrrolidine-1-carboxylate] |  |  | selectivity for TG1 (over TG2) (human TG1; from kinh/Ki): 10 fold |
| O=C(N[C@@H]1C[C@@H](C(=O)NC[C@@H]2CC(Br)=NO2)N(C(=O)OCc2cnc3ccccc3c2)C1)c1ccc(O)cc1 [Compound 9d, (2S,4R)-Quinolin-3-ylmethyl 2-((((S)-3-Bromo-4,5-dihydroisoxazol-5-yl)methyl)carbamoyl)-4-(4-hydroxybenzamido)pyrrolidine-1-carboxylate] | < 16.7 | 157 | oral bioavailability / systemic availability (in words) [2]: much less bioavailable |
| O=C(NC[C@@H]1CC(Br)=NO1)[C@@H]1CCCN1C(=O)OCc1cnc2ccccc2c1 [Compound 1, (S)-Quinolin-3-ylmethyl 2-((((S)-3-Bromo-4,5-dihydroisoxazol-5-yl)methyl)carbamoyl)pyrrolidine-1-carboxylate] | < 16.7 | 138 | kinh/Ki TG1 (human TG1; irreversible inhibition model, substrate ZQS, listed as ERW1041E): 217 M⁻¹ s⁻¹; kinh/Ki TG2 (human TG2; irreversible inhibition model, substrate ZQG, listed as ERW1041E): 283 M⁻¹ s⁻¹; decrease in potency from ERW1069 to ERW1041E (human TG2; relative to ERW1069): 3–4 fold; peak plasma concentration after oral dosing [2]: 2 to 3 µg/mL; inhibitory half-life (TG2): about 12 h; tolerability [3]: well tolerated |
| O=C(NC[C@@H]1CC(Br)=NO1)[C@@H]1C[C@@H](c2ccc(O)cc2)CN1C(=O)OCc1cnc2ccccc2c1 [Compound 7e, (2S,4S)-Quinolin-3-ylmethyl 2-((((S)-3-Bromo-4,5-dihydroisoxazol-5-yl)methyl)carbamoyl)-4-(4-hydroxyphenyl)pyrrolidine-1-carboxylate] | < 16.7 | 645 | plasma levels, fold lower than that of 4b [2]: 3–4 fold |
| O=C(NC[C@@H]1CC(Br)=NO1)[C@@H]1C[C@@H](c2ccccc2)CN1C(=O)OCc1cnc2ccccc2c1 [Compound 7a, (2S,4S)-Quinolin-3-ylmethyl 2-((((S)-3-Bromo-4,5-dihydroisoxazol-5-yl)methyl)carbamoyl)-4-phenylpyrrolidine-1-carboxylate] | < 16.7 | 423 | plasma levels, fold lower than that of 4b [2]: 3–4 fold |
| O=C(NC[C@@H]1CC(Br)=NO1)[C@@H]1C[C@@H](O)CN1C(=O)OCc1cnc2ccccc2c1 [Compound 4e, (2S,4R)-Quinolin-3-ylmethyl 2-((((S)-3-Bromo-4,5-dihydroisoxazol-5-yl)methyl)carbamoyl)-4-hydroxypyrrolidine-1-carboxylate] | < 16.7 | 185 |  |
